According to BindingDB's records for doi:10.1016/j.bmcl.2017.04.043 (Vanderbilt University Medical Center, 2017):

Columns and labels:
[1] = target: T1, Cytochrome P450 1A2 (Homo sapiens, UniProt P05177); test: ChEBML_1679936
T1 sequence (P05177 whole entry): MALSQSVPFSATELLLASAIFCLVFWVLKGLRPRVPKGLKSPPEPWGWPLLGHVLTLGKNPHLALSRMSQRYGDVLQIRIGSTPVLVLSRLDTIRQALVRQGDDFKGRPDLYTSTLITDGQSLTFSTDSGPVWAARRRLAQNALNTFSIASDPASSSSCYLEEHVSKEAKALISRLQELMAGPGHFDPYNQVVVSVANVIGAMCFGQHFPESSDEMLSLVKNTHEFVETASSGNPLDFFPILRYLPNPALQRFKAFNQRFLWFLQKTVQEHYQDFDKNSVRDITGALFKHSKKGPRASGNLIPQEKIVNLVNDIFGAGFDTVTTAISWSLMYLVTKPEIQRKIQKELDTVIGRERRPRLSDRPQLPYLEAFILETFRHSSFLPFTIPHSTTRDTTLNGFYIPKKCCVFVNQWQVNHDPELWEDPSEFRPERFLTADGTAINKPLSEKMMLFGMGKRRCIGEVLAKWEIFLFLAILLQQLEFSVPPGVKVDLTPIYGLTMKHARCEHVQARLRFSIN
Excerpt: Induction of CYP1A2 in cryopreserved human hepatocytes measured after 48 hrs

[2] = target: T2, Muscarinic acetylcholine receptor M4 (Homo sapiens, UniProt P08173); test: ChEBML_1679899
T2 sequence (P08173 whole entry): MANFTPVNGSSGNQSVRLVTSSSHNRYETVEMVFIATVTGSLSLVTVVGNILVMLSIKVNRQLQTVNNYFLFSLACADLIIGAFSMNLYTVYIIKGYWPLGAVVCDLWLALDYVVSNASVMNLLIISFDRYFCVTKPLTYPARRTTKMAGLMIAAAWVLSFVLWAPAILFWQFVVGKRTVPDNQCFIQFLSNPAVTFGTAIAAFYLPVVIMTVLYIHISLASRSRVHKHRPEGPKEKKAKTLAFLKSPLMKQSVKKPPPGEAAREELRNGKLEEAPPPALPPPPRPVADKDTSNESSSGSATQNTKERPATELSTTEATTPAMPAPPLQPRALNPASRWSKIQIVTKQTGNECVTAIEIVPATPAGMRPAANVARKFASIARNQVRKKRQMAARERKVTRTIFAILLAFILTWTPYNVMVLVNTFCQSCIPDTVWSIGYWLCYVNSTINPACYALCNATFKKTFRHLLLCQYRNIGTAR
Excerpt: (§1) Positive allosteric modulation of human M4 receptor expressed in CHO cells coexpressing Gqi5 assessed as increase in acetylcholine-induced calcium mobilization

[3] = target: T2, Muscarinic acetylcholine receptor M4; test: as §1
How it was run: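 Calcium mobilization in CHO cells expressing hM4 with Gqi5. Compound added in presence of a fixed EC20 concentration of acetylcholine. Values are means of three independent experiments, each run in triplicate.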

Compound | EC50 [2] | EC50 [3] | other results
Cc1nnc2sc(C(=O)NCc3ccc(-c4cccnc4F)cc3)c(N)c2c1C | – | – | EC50 [1]: > 50000 nM
Cc1cc(-c2ccc(CNC(=O)c3sc4nnc(C)c(C)c4c3N)cc2)cnc1F | 776 nM | – | –
Cc1nnc2sc(C(=O)NCc3ccc(-c4ccnc(F)c4)cc3)c(N)c2c1C | – | 49 nM | –
Cc1nnc2sc(C(=O)NCc3ccc(-c4ccncc4)cc3)c(N)c2c1C | – | 26.9 nM | –
Cc1nnc2sc(C(=O)NCc3ccc(-c4cccnc4)cc3)c(N)c2c1C | 63.1 nM | – | –
Cc1nnc2sc(C(=O)NCc3ccc(-c4cnccn4)cc3)c(N)c2c1C | – | 100 nM | –
